# Legend:
# Assay type in all cases: functional
# Set-up in all cases: scale not given: the % may be the effect or the level left
# BV-2 [1] = test: Inhibition of LPS-induced NO production in mouse BV2 microglia cells assessed as nitrite levels at 100 uM relative to untreated control
# Summary of the method: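 BV-2 microglia seeded 2 × 10^5 cells/well in 24-well plates. After 24 h, fresh medium with LPS ([…]) and compound in DMSO added at the same time. After 24 h, nitrite in the medium measured by Griess reaction (sulfanilamide, naphthylethylenediamine, H3PO4) with absorbance at 540 nm. Given as % of LPS-activated cells.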
# BV-2 [2] = test: Inhibition of LPS-induced tetrahydrobiopterin production in mouse BV2 microglia cells assessed as tetrahydrobiopterin levels at 10 uM relative to untreated control
# Summary of the method: (§1)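 BV-2 cells in 24-well plates (2 × 10^5/well) stimulated with LPS ([…]) in fresh medium together with compound in DMSO for 24 h. Medium was treated with phosphoric acid and acidic iodine (I2/KI in trichloroacetic acid) for 1 h in the dark. Oxidation stopped with ascorbic acid, then centrifuged and diluted. BH4 given as % of LPS-activated cells.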
# BV-2 [3] = test: Inhibition of LPS-induced tetrahydrobiopterin production in mouse BV2 microglia cells assessed as tetrahydrobiopterin levels at 60 uM relative to untreated control; summary of the method: as §1
# BV-2 [4] = test: Inhibition of LPS-induced tetrahydrobiopterin production in mouse BV2 microglia cells assessed as tetrahydrobiopterin levels at 30 uM relative to untreated control; summary of the method: as §1
# BV-2 [5] = test: Inhibition of LPS-induced tetrahydrobiopterin production in mouse BV2 microglia cells assessed as tetrahydrobiopterin levels at 100 uM relative to untreated control; summary of the method: as §1
# BV-2 [6] = test: Inhibition of LPS-induced tetrahydrobiopterin production in mouse BV2 microglia cells assessed as tetrahydrobiopterin levels at 50 uM relative to untreated control; summary of the method: as §1
SMILES,Activity (BV-2 [1]),further results
CCCCN1CCc2cc(OC)c(O)cc2C1,111%,
COc1cc2c(cc1O)C(C)N(C(C)=O)CC2 (stereo not given),40%,Activity (BV-2 [2]): 99%; Activity (BV-2 [3]): 59%; Activity (BV-2 [4]): 59%; Activity (BV-2 [5]): 52%
COc1cc2c(cc1O)C(C(C)C)N(C(C)=O)CC2 (stereo not given),39%,
CCC(=O)N1CCc2cc(OC)c(O)cc2C1,36%,Activity (BV-2 [2]): 86%; Activity (BV-2 [3]): 72%; Activity (BV-2 [5]): 51%
COc1cc2c(cc1O)C(c1ccccc1)N(C(C)=O)CC2 (stereo not given),51%,
CCCN1CCc2cc(OC)c(O)cc2C1,82%,
CCCC(=O)N1CCc2cc(OC)c(O)cc2C1,74%,
COc1cc2c(cc1O)C(CC(C)C)N(C(C)=O)CC2 (stereo not given),113%,
COc1cc2c(cc1O)C(Cc1ccccc1)N(C(C)=O)CC2 (stereo not given),96%,
COc1cc2c(cc1O)C(C1CCC1)N(C(C)=O)CC2 (stereo not given),69%,
CCCC1c2cc(O)c(OC)cc2CCN1C(C)=O (stereo not given),84%,
COc1cc2c(cc1O)CN(C(=O)C(C)C)CC2,82%,
COc1cc2c(cc1O)CN(C(=O)CC(C)C)CC2,90%,
CCC1c2cc(O)c(OC)cc2CCN1C(C)=O (stereo not given),50%,
COc1cc2c(cc1O)CN(C(C)=O)CC2,46%,Activity (BV-2 [6]): 79%; Activity (BV-2 [5]): 55%
COc1cc2c(cc1O)CN(CC1CCCCC1)CC2,63%,
COc1cc2c(cc1O)C(C1CC1)N(C(C)=O)CC2 (stereo not given),60%,
COc1cc2c(cc1O)CN(C(=O)C1CCCCC1)CC2,64%,Activity (BV-2 [3]): 71%; Activity (BV-2 [4]): 95%; Activity (BV-2 [5]): 63%

# From ChEMBL document CHEMBL1156698, “Syntheses of tetrahydroisoquinoline derivatives that inhibit NO production in activated BV-2 microglial cells” (Eur J Med Chem, 2008)
